In the library only some 4% were active in any assay of this set; here they are far more common.
SENP1 inh = blocks the human SENP1 SUMO protease catalytic domain; AID 624204; recombinant SENP1 catalytic domain, CyPet-SUMO1-YPet FRET cleavage; hit rate 0.21% among 360,000; inhibition, % at 10 µM; Q9P0U3;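 active = inhibition at least 30% at 10 µM, raw YFP signal under a set limit, fluorescence ratio 0.5 to 1.5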;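 note: 0% = enzyme with DMSO and 100% = no enzyme wells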
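Assay system: hSENP1 catalytic domain, recombinant. Amount: SENP1 enzyme, 20 pM final. Schedule: 50 min reaction, RT, dark. Technique: FRET, CFP and YFP emission. Control set: no-enzyme wells low, DMSO-plus-enzyme wells high control.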
Arrestin-AP2 inh = inhibitors of human beta-arrestin and AP2 interaction. FITC-arrestin peptide / GST-AP2 beads, flow cytometry; AP2 beta2 appendage carries R879A mutation. inhibition, % at 10 µM. hit rate 0.31% among 340,000. AID 504490;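 active = inhibition above a set limit, near 3 SD of compounds lacking own fluorescence, cut at about 54% in these data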;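 note: plate controls were DMSO wells for no effect and 5 µM unlabelled arrestin peptide for full effect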
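Material – AP2 appendage R879A on GSH beads · Buffer or medium – PBS with 0.05% Tween 20 and 0.1% BSA · Probe or stimulus – fluorescein-tagged arrestin peptide at 50 nM final · Incubation – compound with beads 12 min RT, then probe 1 h RT · Detection – high-throughput flow cytometry of beads, ex 488, em 535 nm · Evaluation – percent response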
NR3A LBD binder = modulates the human NR3A ligand-binding domain; hit rate 2.5% among 340,000; NR3A LBD differential scanning fluorimetry, Tm shift; 0% = protein alone, 100% = glycine-bound protein; AID 1259313; Tm shift relative to glycine control, % at 25 µM;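 active = melting temperature shift of at least 10% of the positive control shift, at one fixed dose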
iPSC survival up = increases survival of single human iPS cells | hiPSC single-cell survival, ATPlite luminescence; 100% = ROCK inhibitor wells, 0% = DMSO | survival enhancement, % at 20 µM | hit rate 0.044% among 360,000 | AID 602274; in the data active = survival enhancement above about 18%;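 note: cells exposed to compounds for 16 hours before the ATP read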
FAS TE block = blocks the thioesterase domain of human fatty acid synthase | inhibition, % at 15 µM | recombinant FAS-TE, OMFH fluorogenic substrate, fluorescence endpoint | hit rate 0.67% among 360,000 | AID 602261 | P49327;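 active = compounds whose normalised, plate-corrected inhibition of enzyme fluorescence in the single-dose primary screen is 50% or more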;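 note: 0% = DMSO with enzyme and 100% = substrate without enzyme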
Target sequence (P49327 whole entry, looked up, the tested form may be a part): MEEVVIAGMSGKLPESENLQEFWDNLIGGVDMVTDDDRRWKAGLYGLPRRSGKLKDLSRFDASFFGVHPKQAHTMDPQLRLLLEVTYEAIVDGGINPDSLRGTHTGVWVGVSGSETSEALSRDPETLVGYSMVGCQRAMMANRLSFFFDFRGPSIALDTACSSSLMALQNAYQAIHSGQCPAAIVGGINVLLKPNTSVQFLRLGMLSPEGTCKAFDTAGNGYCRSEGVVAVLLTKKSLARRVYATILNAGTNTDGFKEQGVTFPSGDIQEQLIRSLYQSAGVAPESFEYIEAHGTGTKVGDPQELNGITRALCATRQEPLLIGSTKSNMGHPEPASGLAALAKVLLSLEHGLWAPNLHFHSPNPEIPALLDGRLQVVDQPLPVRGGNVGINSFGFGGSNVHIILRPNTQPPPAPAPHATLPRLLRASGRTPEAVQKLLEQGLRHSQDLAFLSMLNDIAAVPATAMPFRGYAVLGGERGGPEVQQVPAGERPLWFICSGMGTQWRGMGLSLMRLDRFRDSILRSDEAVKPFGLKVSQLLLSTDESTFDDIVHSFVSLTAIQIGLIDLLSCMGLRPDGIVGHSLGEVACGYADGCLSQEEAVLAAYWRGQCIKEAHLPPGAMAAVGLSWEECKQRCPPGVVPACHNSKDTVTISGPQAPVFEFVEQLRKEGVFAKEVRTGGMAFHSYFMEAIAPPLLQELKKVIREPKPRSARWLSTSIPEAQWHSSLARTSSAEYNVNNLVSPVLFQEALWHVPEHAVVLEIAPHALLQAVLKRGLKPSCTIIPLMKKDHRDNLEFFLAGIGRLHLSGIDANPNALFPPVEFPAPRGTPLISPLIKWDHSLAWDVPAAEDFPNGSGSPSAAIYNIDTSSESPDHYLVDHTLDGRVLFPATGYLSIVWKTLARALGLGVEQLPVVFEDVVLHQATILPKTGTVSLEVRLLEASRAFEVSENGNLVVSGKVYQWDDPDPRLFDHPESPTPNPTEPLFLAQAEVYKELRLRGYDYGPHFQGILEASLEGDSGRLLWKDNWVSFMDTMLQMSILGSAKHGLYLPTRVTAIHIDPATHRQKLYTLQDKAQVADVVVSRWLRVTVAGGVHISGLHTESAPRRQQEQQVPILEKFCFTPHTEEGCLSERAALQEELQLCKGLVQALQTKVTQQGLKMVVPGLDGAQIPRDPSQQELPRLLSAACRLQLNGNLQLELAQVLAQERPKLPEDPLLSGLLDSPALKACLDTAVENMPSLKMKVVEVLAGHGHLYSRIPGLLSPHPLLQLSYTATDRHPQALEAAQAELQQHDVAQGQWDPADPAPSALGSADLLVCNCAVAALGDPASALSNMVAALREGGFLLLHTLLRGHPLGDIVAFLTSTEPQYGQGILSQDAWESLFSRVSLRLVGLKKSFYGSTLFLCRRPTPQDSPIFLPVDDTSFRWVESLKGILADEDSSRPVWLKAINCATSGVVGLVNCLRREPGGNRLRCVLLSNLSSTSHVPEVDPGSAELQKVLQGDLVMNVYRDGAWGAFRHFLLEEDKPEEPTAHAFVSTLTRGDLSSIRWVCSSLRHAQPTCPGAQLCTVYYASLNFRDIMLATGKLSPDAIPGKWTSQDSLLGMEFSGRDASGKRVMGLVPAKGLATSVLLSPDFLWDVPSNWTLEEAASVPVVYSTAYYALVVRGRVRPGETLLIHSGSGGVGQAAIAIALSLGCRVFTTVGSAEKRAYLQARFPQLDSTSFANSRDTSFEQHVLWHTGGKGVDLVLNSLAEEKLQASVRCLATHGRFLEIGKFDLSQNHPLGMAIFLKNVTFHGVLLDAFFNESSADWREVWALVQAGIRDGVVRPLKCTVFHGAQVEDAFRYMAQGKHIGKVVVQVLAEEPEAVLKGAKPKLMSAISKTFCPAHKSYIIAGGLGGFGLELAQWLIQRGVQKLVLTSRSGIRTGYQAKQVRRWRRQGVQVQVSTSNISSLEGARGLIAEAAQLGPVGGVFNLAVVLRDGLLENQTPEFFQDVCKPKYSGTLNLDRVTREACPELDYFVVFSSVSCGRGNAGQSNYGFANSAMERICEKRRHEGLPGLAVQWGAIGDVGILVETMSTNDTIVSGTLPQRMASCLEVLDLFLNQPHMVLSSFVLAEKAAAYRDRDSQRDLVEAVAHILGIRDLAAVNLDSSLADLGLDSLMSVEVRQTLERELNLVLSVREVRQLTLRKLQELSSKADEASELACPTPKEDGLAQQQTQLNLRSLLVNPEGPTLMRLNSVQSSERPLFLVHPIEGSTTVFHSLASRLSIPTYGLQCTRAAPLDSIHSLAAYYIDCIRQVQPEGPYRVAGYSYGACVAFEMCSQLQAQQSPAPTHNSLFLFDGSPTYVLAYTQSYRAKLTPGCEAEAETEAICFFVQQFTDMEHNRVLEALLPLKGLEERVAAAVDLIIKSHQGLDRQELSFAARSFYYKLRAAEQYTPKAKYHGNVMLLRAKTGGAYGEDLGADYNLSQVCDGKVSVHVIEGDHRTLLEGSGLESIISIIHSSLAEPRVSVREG
H9c2 protect = protects H9c2 cardiomyocytes from peroxide injury; H2O2 injury protection, ATPLite, 2 h; protection from H2O2 cell death, % at 20 µM; hit rate 0.63% among 360,000;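 active = compounds giving at least 50% protection of heart cells from peroxide-induced death in the single-dose screen, raw or plate-pattern-corrected value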;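 note: 0% = DMSO wells with peroxide and 100% = DMSO wells without peroxide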
FAS-TE inh conf = confirmation of human fatty acid synthase thioesterase inhibitors; shares compounds with FAS TE block; recombinant FAS-TE, OMFH fluorogenic substrate, fluorescence; inhibition, % at 15 µM; hit rate 45% among 2,300; AID 624325;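 active = compounds inhibiting the enzyme by at least 50% at 15 µM in any one of the replicates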;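 note: 0% = enzyme with DMSO only and 100% = wells lacking enzyme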
The depositor's hits bear a star.

Screening CC(C)[C@H](NC(=O)OC(C)(C)C)c1nnc(S(=O)(=O)Cc2c(F)cccc2Cl)o1 returned SENP1 inh 3, Arrestin-AP2 inh -6, NR3A LBD binder 0, iPSC survival up 0, FAS TE block 83*, H9c2 protect -23 and FAS-TE inh conf 82*.
`CC(C)(C)N(Cc1ccccc1)C(=O)COC(=O)c1cccc([N+](=O)[O-])c1` gave SENP1 inh -1, Arrestin-AP2 inh 11, NR3A LBD binder 1, iPSC survival up 0, FAS TE block 77*, H9c2 protect -1 and FAS-TE inh conf 42*.
For O=[N+]([O-])c1ccccc1C=NNc1ccccc1 the results were SENP1 inh 5, Arrestin-AP2 inh 1, NR3A LBD binder -24, iPSC survival up 2, FAS TE block 24 and H9c2 protect -12.
`CN(C)c1ccc(NC(=O)c2cn(-c3ccccc3)nc2-c2cccs2)cc1` gave SENP1 inh 1, Arrestin-AP2 inh 27, NR3A LBD binder 2, iPSC survival up -2, FAS TE block 20 and H9c2 protect 2.
Cc1ccc2c(c1)CCO[C@@]21O[C@H](CCO)C[C@H](O)[C@H]1O was read as SENP1 inh 1, iPSC survival up -1, FAS TE block -6 and H9c2 protect 0.
For CC[C@@H](C)[C@H](NC(=O)OC(C)(C)C)c1nnc(S(=O)(=O)Cc2cc(C)ccc2C)o1 the results were SENP1 inh 1, Arrestin-AP2 inh -1, NR3A LBD binder 2, iPSC survival up -1, FAS TE block 73*, H9c2 protect -40 and FAS-TE inh conf 79*.
O=C(CCCC(=O)Nc1cccc(Br)c1)N/N=C/c1cc([N+](=O)[O-])ccc1O was read as SENP1 inh 6, Arrestin-AP2 inh 0, NR3A LBD binder 7, iPSC survival up 0, FAS TE block 54*, H9c2 protect 36 and FAS-TE inh conf 72*.
`CCn1cnc2c1c(=O)n(CC(=O)N1CCc3ccccc31)c(=O)n2Cc1ccccc1` gave SENP1 inh -3, Arrestin-AP2 inh 13, NR3A LBD binder 0, iPSC survival up 8, FAS TE block 9 and H9c2 protect -1.
`COCCNC(=O)C1(C)CCCN(C(=O)c2ccco2)C1` (centres undefined) gave SENP1 inh 1, iPSC survival up 2, FAS TE block -9 and H9c2 protect -4.
Screening Cc1cccc(NC(=S)N=Nc2c(O)n(C)c3ccc(S(=O)(=O)N4CCOCC4)cc23)c1 returned SENP1 inh 3, Arrestin-AP2 inh 14, NR3A LBD binder -8, iPSC survival up -2, FAS TE block 59*, H9c2 protect 29 and FAS-TE inh conf 24.
Screening Cc1ccc(C(=O)Nc2cccc(S(=O)(=O)N3CCCCC3)c2)cc1[N+](=O)[O-] returned SENP1 inh -1, Arrestin-AP2 inh -7, NR3A LBD binder 1, iPSC survival up 5, FAS TE block 53*, H9c2 protect -13 and FAS-TE inh conf 14.
For COc1cccc(CCOC(=O)c2c(-c3ccsc3)oc3c2C(OC(C)=O)CCC3)c1 (centres undefined) the results were SENP1 inh 2, iPSC survival up 0 and FAS TE block 20.
O=C(Cn1cc([N+](=O)[O-])cn1)N1CCc2ccccc2C1 was read as SENP1 inh 2, Arrestin-AP2 inh 26, NR3A LBD binder -1, iPSC survival up 0, FAS TE block 56*, H9c2 protect -6 and FAS-TE inh conf 58*.
For CCOC1=C2[C@H](c3ccccc3)N(S(=O)(=O)c3ccccc3)C[C@H]2n2c(=O)n(-c3ccccc3)c(=O)n2C1 the results were SENP1 inh 1, iPSC survival up 0, FAS TE block 73*, H9c2 protect 1 and FAS-TE inh conf 39.
`COc1ccccc1CNCc1cc(Br)ccc1OC` gave SENP1 inh 3, Arrestin-AP2 inh -12, NR3A LBD binder -1, iPSC survival up 0, FAS TE block -9 and H9c2 protect -1.
`COC(=O)c1ccccc1NC(=S)N(Cc1ccc2c(c1)OCO2)Cc1cc2cc(OC)ccc2[nH]c1=O` gave SENP1 inh -10, Arrestin-AP2 inh -10, NR3A LBD binder 1, iPSC survival up 1, FAS TE block 68*, H9c2 protect 13 and FAS-TE inh conf 31.
Screening COc1cc(C(O)c2nc(-c3cccc(C(F)(F)F)c3)cs2)ccc1F (centres undefined) returned SENP1 inh 2, iPSC survival up -2, FAS TE block 27 and H9c2 protect -8.
COc1ccc(NC(=O)/C(C#N)=C/c2cc(C)n(-c3ccc(N4CCOCC4)c([N+](=O)[O-])c3)c2C)cc1 was read as SENP1 inh -2, Arrestin-AP2 inh 1, NR3A LBD binder -6, iPSC survival up 1, FAS TE block 79*, H9c2 protect -3 and FAS-TE inh conf 25.
`OC(c1cc(F)cc(Cl)c1)c1ncc(-c2ccccc2Cl)[nH]1` (centres undefined) gave SENP1 inh 0, iPSC survival up 2, FAS TE block 9 and H9c2 protect -18.
`COc1ccc(-c2cc(C(=O)Nc3nc4ccccc4s3)c3ccccc3n2)cc1OC` gave SENP1 inh -6, Arrestin-AP2 inh 2, NR3A LBD binder -7, iPSC survival up -1, FAS TE block 82*, H9c2 protect 6 and FAS-TE inh conf 23.
For O=C(/C=C/c1cccc([N+](=O)[O-])c1)N1CCN(c2ccccn2)CC1 the results were SENP1 inh 0, Arrestin-AP2 inh -16, NR3A LBD binder 1, iPSC survival up 0, FAS TE block 51*, H9c2 protect -2 and FAS-TE inh conf 42.
For COc1ccc(CNC(=O)c2cccc3c(-c4cnn(C)c4)coc23)cc1OC the results were SENP1 inh 3, iPSC survival up -3, FAS TE block -5 and H9c2 protect -6.

Source: PubChem (several laboratories)
